# SF-1 act: activators of human nuclear receptor SF-1; hit rate 1.9% among 65,000; AID 522; activation, % at 10 µM; CHO-K1 Gal4-SF-1 LBD luciferase reporter; % increase over DMSO SF-1-specific signal; Q13285;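 active = activation above the mean activation of all tested compounds plus 3 SD, cut at about 50% in these data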
#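 Material: CHO-K1 cells with Gal4–hSF-1 LBD chimera plus Gal4-driven luciferase / Input: 4,000 CHO-K1 cells per well / Incubation: compound exposure 20 h at 37 °C / Signal: luminescence read 15 min after SteadyLite luciferase reagent, after room-temperature equilibration / Read-out: percent activation versus DMSO / Benchmarks: DMSO negative control and −SF1 background wells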
# ERa SRC1 pot: enhances coactivator binding to human estrogen receptor alpha; hit rate 1.3% among 86,000; AID 639; P03372; coactivator binding (% of control), % at 25.6 µM; TR-FRET ERalpha-LBD/SRC-Cy5 coactivator binding, 2 h; 100 = basal binding, no effect; in the data active = activity above about 200%;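 note: binding measured in presence of low estradiol as agonist stimulus; 0% = peptide alone without receptor and 100% = receptor with peptide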
# BAP1 block: blocks human BAP1 ubiquitin-AMC hydrolysis; Q92560; calls only at 20 µM; hit rate 0.48% among 72,000; recombinant BAP1, Ub-AMC hydrolysis fluorescence kinetic; stronger effect = lower value;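 active = activity remaining at or below 50% of control, provided the compound also passes the data quality filters; inactive = the rest, including low values that fail the filters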;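 note: 100% = DMSO wells rate and 0% = substrate alone blank rate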
# Target sequence (Q92560 whole entry, looked up): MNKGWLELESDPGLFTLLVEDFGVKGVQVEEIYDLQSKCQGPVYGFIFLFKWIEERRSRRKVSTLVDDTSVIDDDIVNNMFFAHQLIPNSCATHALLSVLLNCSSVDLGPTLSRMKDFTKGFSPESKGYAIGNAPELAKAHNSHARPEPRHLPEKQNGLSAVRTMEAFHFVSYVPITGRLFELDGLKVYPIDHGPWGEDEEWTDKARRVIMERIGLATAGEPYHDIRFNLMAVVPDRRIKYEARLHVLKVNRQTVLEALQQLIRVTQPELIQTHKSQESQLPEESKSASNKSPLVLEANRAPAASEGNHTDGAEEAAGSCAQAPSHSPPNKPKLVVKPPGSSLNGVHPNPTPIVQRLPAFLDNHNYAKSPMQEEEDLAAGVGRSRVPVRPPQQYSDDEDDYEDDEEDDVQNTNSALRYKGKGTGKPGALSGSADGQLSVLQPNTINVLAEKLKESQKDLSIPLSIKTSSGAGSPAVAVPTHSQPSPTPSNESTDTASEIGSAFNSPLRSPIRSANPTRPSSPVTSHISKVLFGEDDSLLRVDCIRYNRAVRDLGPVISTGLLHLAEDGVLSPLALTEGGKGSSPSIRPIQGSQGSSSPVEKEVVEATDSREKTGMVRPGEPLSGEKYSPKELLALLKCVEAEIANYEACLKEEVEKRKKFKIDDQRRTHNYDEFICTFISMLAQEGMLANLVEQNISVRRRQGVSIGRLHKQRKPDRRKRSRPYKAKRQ
# ERa coact inh: ER-alpha (human) coactivator binding inhibition; P03372; TR-FRET ER-alpha LBD / SRC-1 peptide, estradiol-bound; inhibition, % at 25.6 µM; hit rate 1.7% among 86,000; in the data active = inhibition above about 50%;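 note: 0% = receptor plus peptide control and 100% = peptide only without receptor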
# ERb coact inh: ER-beta (human) coactivator binding inhibition; Q92731; TR-FRET ER-beta LBD / SRC1-Cy5 peptide binding; receptor agonist-loaded with 1 µM estradiol; inhibition, % at 25.6 µM; hit rate 1.3% among 86,000; AID 633;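 active = compounds whose percent inhibition of the receptor-coactivator binding signal exceeds about 50% in the single-dose screen, limit read from the data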;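 note: 0% = receptor plus peptide wells without compound and 100% = peptide-only wells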
# RORa activator: activates the human nuclear receptor RORA; P35398; CHO-K1 Gal4-RORA LBD luciferase reporter, luminescence; percent increase over mock-subtracted basal signal; activation, % at 10 µM; hit rate 1.5% among 65,000;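 active = activation above the mean of all tested compounds plus 3 SD, cut at about 49% in these data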;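 note: 0% = DMSO-treated RORA cells and 100% = added signal equal to DMSO minus mock-transfected cells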
# Numbers without * were called inactive; i = inactive; . = no result given; [ ] = another dose, or the depositor's remark. A selection: hits, their analogues and other compounds. The true share with any hit is near 5.1%.
SMILES,SF-1 act,ERa SRC1 pot,BAP1 block,ERa coact inh,ERb coact inh,RORa activator
CC(C)c1ccc(NC(=O)CSc2nc3c(c(=O)[nH]2)CCC3)cc1,-8,120,i,100*[fluorescence artefact?],5,-2
CCOc1ccccc1-c1nc(-c2ccc(NC(=O)c3ccc(Br)o3)cc2)no1,28,384*,.,30,21,6
O=C(Nc1cccc(Cl)c1)Nc1nccs1,32,103,i,4,0,72*
COc1ccccc1OC(C)C(=O)Nc1nc(-c2ccc(S(=O)(=O)N3CCOCC3)cc2)cs1 (configuration not stated),.,263*[fluorescence artefact?],.,1,8,.
Cc1ccc(N2C(=O)c3n[nH]c(C)c3C2c2ccco2)cc1 (configuration not stated),41,117,i,-13,-26,67*
Cc1cccc(OCC(=O)Nc2nonc2NC(=O)COc2cccc(C)c2)c1,.,144,.,72*[fluorescence artefact?],52*[fluorescence artefact?],.
c1ccc2c(c1)cc(-c1nc3ccccc3[nH]1)c1nc3ccccc3n12,.,.,i,.,.,.
COc1ccccc1C(=O)Nc1ccc2oc(-c3ccc(F)cc3)nc2c1,42,252*,i,29,25,65*
Cc1cc2nc(-c3cccnc3SCC(=O)NCc3ccco3)[nH]c2cc1C,20,65,.,69*[fluorescence artefact?],60*,-8
O=C(Nc1cccc(Cl)c1Cl)C1CCN(c2ncccn2)CC1,5,206*,i,-9,-6,5
Cc1ccc(C)c(NC(=O)CSc2nnc(-c3ccco3)o2)c1,3,101,.,-4,-2,4
CC(N=Cc1cccc(O)c1O)c1ccccc1 (configuration not stated),-18,84,i,17,58*[fluorescence artefact?],3
O=C(Cn1ccc([N+](=O)[O-])n1)Nc1ccc(I)cc1,.,.,i,.,.,.
CCCNC(=O)c1cc(-c2ccco2)on1,34,107,i,0,-6,36
COc1ccccc1C(=O)Nc1nnc(-c2ccco2)s1,.,242*,.,12,14,.
O=C(Nc1ccc(Br)cc1)c1nc[nH]c1C(=O)O,.,.,i,.,.,.
CN(C)/C=N/c1nc2ccc3c(c2s1)CCCC3,59*,79,i,0,4,66*
COc1cccc(NC(=O)c2ccccc2-c2nc(-c3ccccc3)no2)c1,11,116,i,1,3,-8
CC1(C)CC(=O)C2=C(C1)Nc1cc(C(=O)c3ccccc3)ccc1NC2c1ccc(Cl)cc1 (configuration not stated),.,.,i,.,.,.
Cc1ccc2nc(C(O)C(O)c3nc4ccc(C)cc4[nH]3)[nH]c2c1 (configuration not stated),51*,109,.,1,7,23
CCOC(=O)c1ccc(NC(=O)c2nn(C)cc2Br)cc1,47,102,i,7,4,76*
CCCCOC(=O)Nc1ccc(N2CCOCC2)cc1,35,117,i,7,19,42
CCC(=O)c1coc2ccc(O)cc12,.,45,.,67*[fluorescence artefact?],78*[fluorescence artefact?],.
CC1=CC(=C2C(=O)c3ccccc3C2=O)C=C(C)O1,42,884*[fluorescence artefact?],i,8,3,57*
CCOc1ccc2nc(Nc3nc4c(c(=O)[nH]3)CCC4)nc(C)c2c1,37,178,i,52*[fluorescence artefact?],36,1
SMILES,SF-1 act,ERa SRC1 pot,BAP1 block,ERa coact inh,ERb coact inh,RORa activator
N#Cc1c2n(c(=S)n(-c3ccccn3)c1=O)CCCCC2,7,79,i,14,52*[fluorescence artefact?],-15
CC(CCOC(=O)CN1CCCCC1)CCc1ccccc1 (configuration not stated),.,.,i,.,.,.
COc1ccc(OC)c2sc(NC(=O)c3ccc(Br)s3)nc12,53*,126,i,82*[fluorescence artefact?],70*[fluorescence artefact?],-6
C=CCc1cccc(/C=N/c2ncccc2O)c1O,2,63,i,22,58*[fluorescence artefact?],3
COc1ccc(C(=O)Nc2cc3cccc([N+](=O)[O-])c3oc2=O)c(Cl)c1,.,.,i,.,.,.
O=C(CSc1ccc2ccccc2c1)Nc1cccc(C(F)(F)F)c1,.,.,i,.,.,.
Cc1ccc2nc(SCC(=O)Nc3cc(C)on3)[nH]c2c1,-8,107,i,9,26,-3
Cc1ccc(NC(=O)CCn2cnc3cc(C)c(C)cc32)cc1,.,98,.,16,35,.
CCN(CC)c1ccc(Nc2nc(N3CCOCC3)c3ccccc3n2)cc1,.,75,.,4,2,.
